Measured values from different studies.
Target: Cyclin-dependent kinase 16 (CDK16, Homo sapiens, UniProt Q00536)

The remaining binding of `F[C@@H]1CCN(c2nccc(-c3cnn4ncccc34)n2)C1` is reported as 100% (binding; 1 µM).
The remaining binding of `c1ccc(N2CCN(Cc3nc4ccccc4[nH]3)CC2)nc1` is reported as 100% (binding; competition with immobilised ligand; 1 µM).
The remaining binding of `Cc1cnc(Nc2ccc(C(=O)N3CCC(N4CCCC4)CC3)cc2)nc1-c1cc2ccccc2s1` is reported as 3.9% (binding; competition with immobilised ligand; 1 µM).
`CNCc1ccccc1-c1csc([C@H](C)Nc2nc(C)nc3cc(OC)c(OC)cc23)c1` has a remaining binding of 83% (cell-free assay; competition with immobilised ligand; 1 µM).
With `CNC(=O)[C@@H]1CC[C@@H](n2c(-c3ccc4cnccc4c3)nc3ccc(C(=O)NCc4cccc(C(N)=O)c4)cc32)C1` the remaining binding was 100% (binding; competition with immobilised ligand; 1 µM).
`CN(C)c1ncc(F)c(-c2cnn3ncccc23)n1` gave a remaining binding of 96% (binding; 1 µM).
The remaining binding of `c1cncc(-c2cccc(Nc3nccc(NC4CCCCC4)n3)c2)c1` is reported as 95% (binding; competition with immobilised ligand; 10 µM).
`N[C@@H]1CCN(c2nccc(-c3cnn4ncccc34)n2)C1` has a remaining binding of 95% (binding; 1 µM).
`O=C(Nc1c[nH]nc1C(=O)NC1CCNCC1)c1cc(F)cc(F)c1` gave a remaining binding of 12% (binding; competition with immobilised ligand; 1 µM).
For `O=C(NCCCN1CCOCC1)c1ccc(Nc2ncc(Cl)c(-c3ccc(Cl)s3)n2)cc1`, the remaining binding was 23% (binding; competition with immobilised ligand; 1 µM).
With `Cc1noc([C@H]2C[C@@H](c3ccc(C(F)(F)F)cc3)CN(C(=O)N3CCS(=O)(=O)C3)C2)n1` the remaining binding was 100% (cell-free assay; competition with immobilised ligand; 1 µM).
`N#Cc1ccccc1CSc1nnc2c(n1)[nH]c1ccccc12` gave a remaining binding of 100% (binding; competition with immobilised ligand; 10 µM).
`CN(c1nccc(-c2cnn3ncccc23)n1)C1CC1` has a remaining binding of 100% (binding; 1 µM).
With `FC(F)(F)Oc1cccc(-c2cnc3ccc(-c4ccncc4)nn23)c1` the remaining binding was 53% (cell-free assay; competition with immobilised ligand; 5 µM).
`COCCOc1nc(-c2ccc(Cl)nc2)nc2c1CN(C(=O)c1ncn3ccccc13)CC2` has a remaining binding of 100% (cell-free assay; competition with immobilised ligand; 0.1 µM).
`COc1cnc(Nc2cccc(S(N)(=O)=O)c2)nc1N1CCN(c2ccccc2)CC1` gave a remaining binding of 79% (binding; competition with immobilised ligand; 1 µM).
`O=C(NCCCN1CCOCC1)c1ccc(Nc2nccc(-c3cc4ccccc4s3)n2)cc1` has a remaining binding of 75% (binding; competition with immobilised ligand; 1 µM).
`Cc1c(NC(=O)c2cc(C(N)=O)nc3cc(F)ccc23)c(C(F)(F)F)nn1Cc1ccc(C(C)(C)C)cc1` has a remaining binding of 100% (cell-free assay; competition with immobilised ligand; 1 µM).
With `CC(C)(C)c1ccc(-c2nc(CBr)nn2-c2cccc(O)c2)cc1` the remaining binding was 69% (cell-free assay; competition with immobilised ligand; 10 µM).
The remaining binding of `CN(C)c1nccc(-c2cnn3ncccc23)n1` is reported as 100% (binding; 1 µM).
`COc1cc(-c2cn(C3CCc4c(F)cccc4N(CC(F)(F)F)C3=O)nn2)ccc1-n1cnc(C)c1` (stereo not shown) gave a remaining binding of 82% (cell-free assay; competition with immobilised ligand; 1 µM).
The remaining binding of `c1cnn2ncc(-c3ccnc(N4CCC45COC5)n3)c2c1` is reported as 97% (binding; 1 µM).
With `CN(c1ccnc(CNc2nc(Nc3ccc4c(c3)CC(=O)N4)ncc2C(F)(F)F)n1)S(C)(=O)=O` the remaining binding was 82% (cell-free assay; competition with immobilised ligand; 1 µM).
For `COc1ccnn2ncc(-c3ccnc(N(C)C)n3)c12`, the remaining binding was 100% (binding; 1 µM).
`C[C@@H]1CN(c2ccc3ncc(-c4ccc5[nH]nc(C6CC6)c5c4)n3n2)C[C@H](C)O1` has a remaining binding of 98% (binding; competition with immobilised ligand; 50 nM).
